These results are taken from ChEMBL document CHEMBL1124265, “Effects of D-amino acid substitution on antagonist activities of angiotensin II analogues” (J Med Chem, 1988).

Residues, ends and D or L forms follow the SMILES beside them.

The first assay concerns the target Angiotensin II receptor (Homo sapiens) (UniProt P30556+P50052). The assay is described as follows: In vitro angiotensin II-like activity, expressed as percent relative to angiotensin II, measured in the rabbit aorta strip assay. Format: functional, tissue-based. Particulars: Oryctolagus cuniculus.
As to `CC[C@H](C)[C@H](NC(=O)[C@H](Cc1ccc(O)cc1)NC(=O)[C@@H](NC(=O)[C@@H](CCCNC(=N)N)NC(=O)CNC)C(C)C)C(=O)N[C@@H](Cc1c[nH]cn1)C(=O)N1CCC[C@@H]1C(=O)N[C@H](Cc1ccc(Cl)cc1)C(=O)O`, the Biological activity is -0%.

`CC[C@H](C)[C@H](NC(=O)[C@H](Cc1ccc(O)cc1)NC(=O)[C@@H](NC(=O)[C@@H](CCCNC(=N)N)NC(=O)CNC)C(C)C)C(=O)N[C@@H](Cc1c[nH]cn1)C(=O)N1CCC[C@@H]1C(=O)N[C@@H](Cc1ccc2ccccc2c1)C(=O)O`: the Biological activity was -0%.

`CC[C@H](C)[C@H](NC(=O)[C@H](Cc1ccc(O)cc1)NC(=O)[C@@H](NC(=O)[C@@H](CCCN=C(N)N)NC(=O)[C@@H](N)CC(=O)O)C(C)C)C(=O)NC(Cc1c[nH]cn1)C(=O)N1CCC[C@@H]1C(=O)N[C@@H](C(=O)O)[C@@H](C)CC` (stereo in doubt) [listing 1 of 2 here] had a Biological activity of -0%.

As for `CC[C@H](C)[C@H](NC(=O)C(C)NC(=O)[C@H](Cc1c[nH]cn1)NC(=O)[C@H](NC(=O)[C@@H](Cc1ccc(O)cc1)NC(=O)[C@@H](NC(=O)[C@H](CCCNC(=N)N)NC(=O)[C@@H](N)CC(=O)O)C(C)C)C(C)C)C(=O)O` (stereo in doubt), the Biological activity was -0%.

For the compound `CC[C@H](C)[C@H](NC(=O)[C@H](Cc1ccc(O)cc1)NC(=O)[C@@H](NC(=O)[C@@H](CCCNC(=N)N)NC(=O)CNC)C(C)C)C(=O)N[C@@H](Cc1c[nH]cn1)C(=O)N1CCC[C@@H]1C(=O)N[C@H](Cc1ccccc1)C(N)=O`, the Biological activity was -0%.

On to `CC[C@H](C)[C@H](NC(=O)[C@@H]1CCCN1C(=O)[C@H](Cc1c[nH]cn1)NC(=O)[C@@H](NC(=O)[C@@H](Cc1ccc(O)cc1)NC(=O)[C@@H](NC(=O)[C@@H](CCCN=C(N)N)NC(=O)CNC)C(C)C)[C@@H](C)CC)C(=O)O`, for which the Biological activity was -0%.

On to `CC[C@H](C)[C@H](NC(=O)[C@H](Cc1ccc(O)cc1)NC(=O)[C@@H](NC(=O)[C@H](CCCN=C(N)N)NC(=O)[C@@H](N)CC(=O)O)C(C)C)C(=O)N[C@@H](Cc1c[nH]cn1)C(=O)N1CCC[C@H]1C(=O)N[C@@H](Cc1ccc(O)cc1)C(=O)O` (H-DRVYIHPY-OH), for which the Biological activity was 100%.

With `CC[C@H](C)[C@H](NC(=O)[C@@H]1CCCN1C(=O)[C@@H](Cc1c[nH]cn1)NC(=O)[C@@H](NC(=O)[C@@H](Cc1ccc(O)cc1)NC(=O)[C@@H](NC(=O)[C@H](CCCN=C(N)N)NC(=O)CNC)C(C)C)[C@@H](C)CC)C(=O)O`, the Biological activity was -0%.

In the case of `CC[C@H](C)[C@H](NC(=O)[C@H](Cc1ccc(O)cc1)NC(=O)[C@@H](NC(=O)[C@@H](CCCNC(=N)N)NC(=O)CNC)C(C)C)C(=O)NC(Cc1c[nH]cn1)C(=O)N1CCC[C@@H]1C(=O)N[C@@H](C(=O)O)C(C)C` (stereo in doubt), the Biological activity is -0%.

For the compound `CC[C@H](C)[C@H](NC(=O)[C@@H](Cc1ccc(O)cc1)NC(=O)[C@@H](NC(=O)[C@H](CCCNC(=N)N)NC(=O)CNC)C(C)C)C(=O)N[C@@H](Cc1c[nH]cn1)C(=O)N1CCC[C@H]1C(=O)N[C@@H](C(=O)O)C(C)C`, the Biological activity is -0%.

In the case of `CC[C@H](C)[C@H](NC(=O)[C@@H]1CCCN1C(=O)[C@H](Cc1c[nH]cn1)NC(=O)[C@H](NC(=O)[C@@H](Cc1ccc(O)cc1)NC(=O)[C@@H](NC(=O)[C@H](CCCN=C(N)N)NC(=O)CNC)C(C)C)C(C)C)C(=O)O`, the Biological activity was -0%.

In turn, `CC[C@H](C)[C@H](NC(=O)[C@H](Cc1ccc(O)cc1)NC(=O)[C@@H](NC(=O)[C@@H](CCCNC(=N)N)NC(=O)CNC)C(C)C)C(=O)N[C@@H](Cc1c[nH]cn1)C(=O)N1CCC[C@@H]1C(=O)N[C@H](Cc1ccc(B(O)O)cc1)C(=O)O` showed a Biological activity of -0%.

As for `CC[C@H](C)[C@H](NC(=O)[C@H](Cc1ccc(O)cc1)NC(=O)[C@@H](NC(=O)[C@@H](CCCNC(=N)N)NC(=O)CNC)C(C)C)C(=O)N[C@@H](Cc1c[nH]cn1)C(=O)N1CCC[C@@H]1C(=O)N[C@](C)(Cc1ccccc1)C(=O)O`, the Biological activity is -0%.

The compound `CC[C@H](C)[C@H](NC(=O)[C@@H]1CCCN1C(=O)[C@H](Cc1c[nH]cn1)NC(=O)[C@@H](NC(=O)[C@@H](Cc1ccc(O)cc1)NC(=O)[C@@H](NC(=O)[C@H](CCCN=C(N)N)NC(=O)CNC)C(C)C)[C@@H](C)CC)C(=O)O` returned a Biological activity of -0%.

Turning to `CC[C@H](C)[C@H](NC(=O)[C@H](Cc1ccc(O)cc1)NC(=O)[C@@H](NC(=O)[C@@H](CCCNC(=N)N)NC(=O)CNC)C(C)C)C(=O)N[C@@H](Cc1c[nH]cn1)C(=O)N1CCC[C@@H]1C(=O)NC(Cc1c[nH]c2ccccc12)C(=O)O` (stereo in doubt) [listing 1 of 2 here], the Biological activity was -0%.

`CC[C@H](C)[C@H](NC(=O)[C@@H]1CCCN1C(=O)[C@H](Cc1c[nH]cn1)NC(=O)[C@@H](NC(=O)[C@H](Cc1ccc(O)cc1)NC(=O)[C@H](NC(=O)[C@H](CCCN=C(N)N)NC(=O)CNC)C(C)C)[C@@H](C)CC)C(=O)O` returned a Biological activity of -0%.

The species named for a further assay is Rattus norvegicus. The assay is described as follows: Dose required for the two fold increase in the dose of AII to produce the same elevation in blood pressure as in the control period. The class given is functional.
Conditions: not given
The method in brief: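 Rat blood pressure assay in vivo, using 250-g rats. ID50 is the antagonist dose, in ng/rat per min, that requires a twofold increase in the AII dose to give the same blood pressure rise as in the control period.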
As to `CC[C@H](C)[C@H](NC(=O)[C@H](Cc1ccc(O)cc1)NC(=O)[C@@H](NC(=O)[C@H](CCCNC(=N)N)NC(=O)CNC)C(C)C)C(=O)N[C@@H](Cc1c[nH]cn1)C(=O)N1CCC[C@H]1C(=O)N[C@H](Cc1ccc2ccccc2c1)C(=O)O`, the ID50 is given as 25 ng min-1 rat-1.

Compound `CC[C@H](C)[C@H](NC(=O)[C@H](Cc1ccc(O)cc1)NC(=O)[C@@H](NC(=O)[C@@H](CCCNC(=N)N)NC(=O)CNC)C(C)C)C(=O)N[C@@H](Cc1c[nH]cn1)C(=O)N1CCC[C@@H]1C(=O)NC(Cc1c[nH]c2ccccc12)C(=O)O` (stereo in doubt) [listing 2 of 2 here] had an ID50 of 10 ng min-1 rat-1.

In the case of `CC[C@H](C)[C@H](NC(=O)[C@H](Cc1ccc(O)cc1)NC(=O)[C@@H](NC(=O)[C@H](CCCNC(=N)N)NC(=O)CNC)C(C)C)C(=O)N[C@@H](Cc1c[nH]cn1)C(=O)N1CCC[C@H]1C(=O)N[C@H](Cc1ccc(Cl)cc1)C(=O)O`, the ID50 was 25 ng min-1 rat-1.

A further assay concerns Rattus norvegicus. The assay is described as follows: In vivo AII-like activity, expressed as percent activity relative to AII (angiotensin II), measured in rat blood pressure assay. Format: functional.
Conditions: not given
The method in brief: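 Rat blood pressure assay in vivo. Residual agonist activity is expressed as percent activity relative to AII.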
`CC(C)[C@H](NC(=O)[C@H](CCCN=C(N)N)NC(=O)[C@@H](N)CC(N)=O)C(=O)N[C@H](Cc1ccc(O)cc1)C(=O)N[C@H](C(=O)N[C@@H](Cc1c[nH]cn1)C(=O)N1CCC[C@H]1C(=O)N[C@@H](Cc1ccccc1)C(=O)O)C(C)C` showed a Biological activity of 0.03%.

Take `COC(=O)[C@H](Cc1ccccc1)NC(=O)[C@@H]1CCCN1C(=O)[C@H](Cc1c[nH]cn1)NC(=O)[C@@H](NC(=O)[C@H](Cc1ccc(O)cc1)NC(=O)[C@@H](NC(=O)[C@H](CCCN=C(N)N)NC(=O)[C@@H](N)CC(N)=O)C(C)C)C(C)C` (H-NRVYVHPF-OMe): the Biological activity worked out at 10%.

Take `CC[C@H](C)[C@H](NC(=O)[C@H](Cc1ccc(O)cc1)NC(=O)[C@@H](NC(=O)[C@H](CCCN=C(N)N)NC(=O)[C@@H](N)CC(=O)O)C(C)C)C(=O)N[C@@H](Cc1c[nH]cn1)C(=O)N1CCC[C@H]1C(=O)N[C@@H](Cc1c[nH]c2ccccc12)C(=O)O` (H-DRVYIHPW-OH): the Biological activity was determined as 22.2%.

`CC(C)[C@H](NC(=O)[C@H](CCCNC(=N)N)NC(=O)[C@@H](N)CC(N)=O)C(=O)N[C@@H](Cc1ccc(O)cc1)C(=O)N1CCC[C@@H]1C(=O)N[C@@H](Cc1c[nH]cn1)C(=O)N1CCC[C@H]1C(=O)N[C@@H](Cc1ccccc1)C(=O)O` yielded a Biological activity of 0.05%.

Regarding `CC[C@H](C)[C@H](NC(=O)[C@H](Cc1ccc(O)cc1)NC(=O)[C@@H](NC(=O)[C@H](CCCN=C(N)N)NC(=O)[C@@H](N)CC(=O)O)C(C)C)C(=O)N[C@@H](Cc1c[nH]cn1)C(=O)N1CCC[C@H]1C(=O)N[C@@H](Cc1ccc(O)cc1)C(=O)O` (H-DRVYIHPY-OH), the Biological activity is recorded as 83%.

For the compound `CC[C@H](C)[C@H](NC(=O)[C@H](Cc1ccc(O)cc1)NC(=O)[C@@H](NC(=O)[C@H](CCCN=C(N)N)NC(=O)[C@@H](N)CC(=O)O)C(C)C)C(=O)N[C@@H](Cc1c[nH]cn1)C(=O)N1CCC[C@H]1C(=O)N[C@H](C(=O)O)C(C)C` (H-DRVYIHPV-OH), the Biological activity came out at 0.5%.

Compound `CC[C@H](C)[C@H](NC(=O)[C@H](Cc1ccc(O)cc1)NC(=O)[C@@H](NC(=O)[C@H](CCCN=C(N)N)NC(=O)[C@@H](N)CC(=O)O)C(C)C)C(=O)N[C@@H](Cc1c[nH]cn1)C(=O)N1CCC[C@H]1C(=O)N[C@@H](Cc1ccc(N)cc1)C(=O)O` displayed a Biological activity of 53%.

In the case of `CC(C)[C@H](NC(=O)[C@H](CCCN=C(N)N)NC(=O)[C@@H](N)CC(N)=O)C(=O)N[C@@H](Cc1ccc(O)cc1)C(=O)N[C@H](C(=O)N[C@@H](Cc1c[nH]cn1)C(=O)N1CCC[C@H]1C(=O)N[C@@H](Cc1ccccc1)C(N)=O)C(C)C` (H-NRVYVHPF-NH2), the Biological activity was determined as 3%.

In turn, `CC[C@H](C)[C@H](NC(=O)[C@H](Cc1ccc(O)cc1)NC(=O)[C@@H](NC(=O)[C@H](CCCN=C(N)N)NC(=O)[C@@H](N)CC(=O)O)C(C)C)C(=O)N[C@@H](Cc1c[nH]cn1)C(=O)N1CCC[C@H]1C(=O)N[C@@H](Cc1ccc(Br)cc1)C(=O)O` returned a Biological activity of 50%.

Regarding `CC[C@H](C)[C@H](NC(=O)[C@H](Cc1ccc(O)cc1)NC(=O)[C@@H](NC(=O)[C@H](CCCNC(=N)N)NC(=O)[C@@H](N)CC(=O)O)C(C)C)C(=O)N[C@@H](Cc1c[nH]cn1)C(=O)N1CCC[C@H]1C(=O)N[C@@H](C(=O)O)[C@@H](C)CC`, the Biological activity was determined as 0.72%.

`CC[C@H](C)[C@H](NC(=O)[C@H](Cc1ccc(O)cc1)NC(=O)[C@@H](NC(=O)[C@H](CCCN=C(N)N)NC(=O)[C@@H](N)CC(=O)O)C(C)C)C(=O)N[C@@H](Cc1c[nH]cn1)C(=O)N1CCC[C@H]1C(=O)N[C@@](C)(Cc1ccccc1)C(=O)O` yielded a Biological activity of 80%.

In the case of `CC(C)[C@H](NC(=O)[C@H](CCCN=C(N)N)NC(=O)[C@@H](N)CC(N)=O)C(=O)N[C@@H](Cc1ccc(O)cc1)C(=O)N1CCC[C@H]1C(=O)N[C@@H](Cc1c[nH]cn1)C(=O)N1CCC[C@H]1C(=O)N[C@@H](Cc1ccccc1)C(=O)O`, the Biological activity is given as 10%.

In the case of `CC[C@H](C)[C@H](NC(=O)[C@H](Cc1ccc(O)cc1)NC(=O)[C@@H](NC(=O)[C@@H](CCCN=C(N)N)NC(=O)[C@@H](N)CC(=O)O)C(C)C)C(=O)NC(Cc1c[nH]cn1)C(=O)N1CCC[C@@H]1C(=O)N[C@@H](C(=O)O)[C@@H](C)CC` (stereo in doubt) [listing 2 of 2 here], the Biological activity is recorded as 0.014%.
